DAGLB inh = blocks human DAGLB lipase activity; Q8NCG7; HEK293T DAGLB membrane lysate, EnzChek fluorogenic substrate; inhibition, % at 5.17 µM; actives 0.059% (n = 340,000); in the data active = inhibition above about 34%;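 also: 0% = enzyme with vehicle and 100% = wells lacking enzyme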
MT1-MMP act inh = blocks activation of human MT1-MMP | actives 0.061% (n = 360,000) | HT1080 RFP-PRO-GFP cells, GFP/RFP ratio fluorescence, overnight; percent of plate control window, DMSO zero | GFP/RFP ratio change, % at 20 µM | P50281;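 active = GFP/RFP ratio change of at least 30% with cell ATP level not reduced by more than half and red fluorescence within 50% of control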
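Material: RFP-PRO-GFP reporter HT1080 cells. Dosing: single-point 20 µM compound, 1% DMSO. Controls: DMSO and RFP-L50D-GFP cell wells. Timing: cells overnight before dosing, compound overnight, 37 °C, 5% CO2. Measure: GFP/RFP fluorescence ratio.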
DDE Tn6 FP inh = disrupts Tn6 cyclic peptide binding to fibrin D-Dimer-E complex; P02675; inhibition, % at 8.3 µM; Fibrin DD(E) TRITC-Tn6 fluorescence polarization displacement; actives 0.21% (n = 370,000);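 active = inhibition above a per-campaign cutoff: mean of compounds within control limits plus 3 SD, cut at about 15% in these data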;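 also: 0% = median of all compound wells on the plate and 100% = blocking peptide control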
Target sequence (P02675 whole entry, looked up): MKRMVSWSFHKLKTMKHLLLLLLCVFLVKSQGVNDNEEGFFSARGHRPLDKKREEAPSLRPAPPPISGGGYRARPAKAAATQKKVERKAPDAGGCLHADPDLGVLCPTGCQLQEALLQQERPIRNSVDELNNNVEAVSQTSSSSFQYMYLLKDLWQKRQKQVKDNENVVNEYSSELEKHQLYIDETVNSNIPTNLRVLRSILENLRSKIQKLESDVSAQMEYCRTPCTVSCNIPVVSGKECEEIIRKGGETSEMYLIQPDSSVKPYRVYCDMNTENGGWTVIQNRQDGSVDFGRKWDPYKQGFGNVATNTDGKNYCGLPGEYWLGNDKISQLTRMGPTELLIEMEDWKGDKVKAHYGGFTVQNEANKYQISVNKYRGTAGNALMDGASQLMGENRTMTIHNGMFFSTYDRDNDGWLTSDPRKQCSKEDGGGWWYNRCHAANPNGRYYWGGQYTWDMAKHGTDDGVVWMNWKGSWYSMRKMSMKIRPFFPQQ
PolyA inhibitor = inhibitors of polyadenylation in S. cerevisiae. S. cerevisiae SKY197-pL101 polyadenylation reporter, beta-gal luminescence; efflux-impaired pdr1/pdr3 knockout yeast; score 100 = 6 SD above DMSO. activity score, % at 12 µM. actives 0.02% (n = 300,000). AID 1875;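 active = lowest replicate activity score at least 50, where 100 means six control SD above control mean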;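 also: yeast exposed to compound for 9 h at 30 °C; higher score means more reporter readthrough which indicates perturbed polyadenylation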
DDE Tn7 FP inh = disrupts Tn7 cyclic peptide binding to fibrin D-Dimer-E complex; P02675; FP displacement of FITC-Tn7 peptide from fibrin DD(E); 0% = median of compound wells per plate; inhibition, % at 8.3 µM; actives 0.13% (n = 370,000); AID 720508;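 active = inhibition above the mean of compounds falling within the control limits plus 3 SD of them, cut at about 14% in these data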;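 also: 0% = plate median of compound wells and 100% = 10 µM Aha-Tn7 peptide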
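system = human fibrin DD(E) protein | quantity = DD(E) 2 µM final | medium = Tris/NaCl/CaCl2 buffer, pH 7.8 | also added = labelled Tn7 tracer, 0.1 µM | compound dosing = single point at 8.3 µM | timing = compound with protein 10 min, then 3 h after probe, room temperature | signal = FP measurement | benchmarks = Aha-Tn7 high control | repeats = one replicate per compound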
SKN-1 inh = blocks SKN-1 activity in C. elegans; C. elegans VP596 Pgst-4::GFP/RFP ratio, acrylamide-induced, 24 h; inhibition, % at 21.8 µM; AID 624304; actives 0.49% (n = 360,000);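 active = interference check ratio from 0.5 to 1.5 plus GFP to RFP signal ratio inhibition reaching or exceeding a fixed threshold, cut at about 30% in these data, passing the limit was not always enough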
DDE Tn6 FP ctr = DD(E)-Tn6 binding inhibition, counter-screen; inhibition, % at 8.3 µM; shares compounds with DDE Tn6 FP inh; Fibrin DD(E), TRITC-Tn6 fluorescence polarization displacement; 0% = median of compound wells, not DMSO; actives 2% (n = 680);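 active = inhibition above the mean of test compounds lying between the control limits plus 3 SD of those, cut at about 14% in these data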;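 also: 0% = median of compound wells and 100% = wells with Aha-Tn7 blocking peptide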
DDE Tn6 confirm = confirmation of inhibitors of Tn6 binding to human fibrin DD(E); shares compounds with DDE Tn6 FP inh; FP displacement of TRITC-Tn6 peptide from DD(E); 0% = per-plate median of test wells; inhibition, % at 8.3 µM; actives 10% (n = 680);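 active = inhibition above the mean of compounds lying within the control limits plus 3 SD, cut at about 16% in these data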;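 also: 100% = high control wells holding a competing inhibitor peptide at 10 µM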
An asterisk follows results filed as active; · = no result given. Hits are enriched below; roughly 0.9% of the tested compounds scored in any of these assays.

SMILES | DAGLB inh | MT1-MMP act inh | DDE Tn6 FP inh | PolyA inhibitor | DDE Tn7 FP inh | SKN-1 inh | DDE Tn6 FP ctr | DDE Tn6 confirm
N#CC12C(N)=NC3(OCCO3)C1(C#N)C1=C(CCC1)NC2c1ccccc1 (centres undefined) | 2 | -8 | -4 | -21 | 6 | 8 | · | ·
COc1cc(NC(=O)CN(C)Cc2cccc(F)c2)c(C)cc1[N+](=O)[O-] | -4 | 3 | 17* | -4 | -2 | -9 | 9 | 3
CNc1nc(Cl)c(SC)c(NCc2cccc(OC)c2)n1 | -3 | -6 | 17* | 1 | -4 | -16 | 4 | 4
O=C(Oc1ccc(N(Cc2cccs2)C2=NS(=O)(=O)c3ccccc32)cc1)c1ccc(Cl)cc1 | 1 | 0 | 17* | -7 | 7 | 1 | 9 | 3
CCOc1ccc(Nc2ccc(N)c(S(=O)(=O)O)c2)cc1 | 16 | 9 | 22* | · | 10 | 13 | -6 | -11
CCC(=O)Nc1ccc(NC(=O)CSc2nnc(-c3ccc(O)cc3)n2CC2CCCO2)cc1 (centres undefined) | -2 | -1 | 20* | · | 1 | 2 | 1 | 1
Cc1ccc(Cl)cc1NC(=O)CN1C(=O)COc2ccc(S(=O)(=O)N3CCOCC3)cc21 | 5 | 9 | 16* | -4 | 6 | -4 | 1 | -3
CC[C@H](CCC(=O)N(c1ccccc1)c1ccccc1)c1ccc(C)cc1 | · | · | 3 | · | 4 | · | · | ·
COC(=O)[C@@]12CCCCC3=C1N(CCC3)C(=O)[C@H]2CC(=O)NCCCN1CCCC1=O | · | · | 1 | · | 4 | · | · | ·
COC(=O)[C@]12C[C@H](CC(=O)N3CCCC3)C(=O)N(CCc3ccc(OC)c(OC)c3)C1=C[C@H](C1CCCC1)O[C@@H]2C | · | · | 2 | · | 12 | · | · | ·
COC(=O)c1ccc2c(c1)C(C)(C)C(/C=C/c1ccc(O)cc1)=[N+]2C | 7 | 86 | 64* | -32 | -28 | 86 | -44 | -25
COc1cc(CNCCCN2CCOCC2)ccc1OCC(=O)Nc1cccc(C(F)(F)F)c1 | 1 | 9 | 2 | 8 | 0 | 9 | · | ·
COC(=O)c1cc(Br)c(=O)n(CCN2CCCC2)c1 | -1 | 0 | 17* | 2 | 2 | 2 | -3 | -5
O=C(CCn1nnc(-c2cccs2)n1)N1CCCC1 | · | · | 2 | · | 2 | · | · | ·

Bioassay records from PubChem BioAssay.
